Series [1] concerns the target Human immunodeficiency virus type 1 reverse transcriptase (Human immunodeficiency virus 1, UniProt Q72547). Description: Inhibition of DNA synthesis by HIV reverse transcriptase.
For series [2], the system named is MT4. Description: The concentration required to cause a 50% inhibition of cell proliferation was determined in MT-4 cell culture. The format is functional. The settings on record: Homo sapiens, read-out: CD50 (the source's name). The essentials:
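Uninfected MT-4 cells grown 3 days with compound at 0.001–100 μg/mL, triplicate per dose. Cell concentration and viability read by trypan blue exclusion; CD50 = concentration halving cell proliferation. Values averaged from two independent experiments.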

The subject of series [3] is MT4. Description: The concentration required to cause a 50% inhibition of HIV reproduction was determined in MT-4 cell culture for liposome-entrapped forms. The format is functional. Particulars: Homo sapiens, read-out: ID50 (the source's name). The method in brief:
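HIV-1 GKV-4046 in MT-4 cells, MOI 0.2–0.5, 3-day culture, p24 immunoassay read-out. Compounds given in phosphatidylcholine liposomes: dry lipid film hydrated with compound in PBS pH 7.0 (1:124 drug/lipid, 1 mM compound), extruded down to 0.1 μm pores (mean 0.16 μm); 40–50% entrapment. ID50 from two independent experiments.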

Series [4] deals with MT4. Description: The concentration required to cause a 50% inhibition of HIV reproduction was determined in MT-4 cell culture for free forms. Format: functional. The settings on record: Homo sapiens, read-out: ID50 (the source's name). The essentials: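 HIV-1 strain GKV-4046 in MT-4 cells (2×10^6/mL, viability >90%), MOI 0.2–0.5; cells in RPMI-1640 with 10% FBS, 37 °C, 5% CO2. Infected cells grown 3 days with free compound at 0.001–100 μg/mL, triplicate per dose. p24 antigen measured by immunoassay; ID50 = concentration halving HIV reproduction; two independent experiments averaged.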

The nature of series [5]: Half life period in human blood serum was determined at 37 degrees Centigrade. Format: ADME, Plasma. The essentials: (§1)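 Compounds held at 37 °C in human blood serum or in phosphate buffer, pH 7.5. For serum samples, precipitated proteins were spun off after thawing. Remaining material was analysed by RP-18 HPLC with a 0–25% linear gradient of 70% ethanol in 0.05 M triethylammonium bicarbonate (pH 7.5–8.0) over 25 min. Total loaded taken as 100%. Half-lives were averaged from at least three experiments.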

Series [6] in a line: Half life period in phosphate buffer (pH 7.5) was determined at 37 degrees Centigrade. Format: ADME. The method in brief:
as §1

The values below come from ChEMBL document CHEMBL1135574, “Carbocyclic dinucleoside polyphosphonates: interaction with HIV reverse transcriptase and antiviral activity” (J Med Chem, 2002).

`Nc1nc2c(ncn2C2C=CC(OCP(=O)(O)OP(=O)(O)C(Br)(Br)P(=O)(O)O)C2)c(=O)[nH]1` (stereo unspecified): in series [1], the IC50 is above 200 µM.

In the case of `Nc1ncnc2c1ncn2C1C=CC(OCP(=O)(O)OP(=O)(O)OP(=O)(O)OP(=O)(O)COC2C=CC(n3cnc4c(N)ncnc43)C2)C1` (stereo unspecified), the CC50 in series [2] is 131 µM. In addition, the IC50 in series [1] was 2 µM; in series [3], 1.2 µM; in series [4], 2 µM.

One may read the half-life as the time needed for the level to fall by half in the phase considered. As to `Nc1nc2c(ncn2C2C=CC(OCP(=O)(O)OP(=O)(O)OP(=O)(O)OP(=O)(O)COC3C=CC(n4cnc5c(=O)[nH]c(N)nc54)C3)C2)c(=O)[nH]1` (stereo unspecified), in series [2], the CC50 is above 12 µM. In addition, the figures for the half-life in series [5] and in series [6] were 3 h and 12 h, respectively. The figures for the IC50 in series [1], in series [3] and in series [4] were 0.7 µM, 0.5 µM and above 12 µM, respectively.

Turning to `Nc1ncnc2c1ncn2C1C=CC(OCP(=O)(O)OP(=O)(O)C(F)(F)P(=O)(O)OP(=O)(O)COC2C=CC(n3cnc4c(N)ncnc43)C2)C1` (stereo unspecified), the IC50 in series [1] was determined as 20 µM.

With `Nc1nc2c(ncn2C2C=CC(OCP(=O)(O)OP(=O)(O)C(Br)(Br)P(=O)(O)OP(=O)(O)COC3C=CC(n4cnc5c(=O)[nH]c(N)nc54)C3)C2)c(=O)[nH]1` (stereo unspecified), the IC50 in series [1] was above 250 µM.

For `Nc1nc2c(ncn2C2C=CC(OCP(=O)(O)OP(=O)(O)OP(=O)(O)COC3C=CC(n4cnc5c(=O)[nH]c(N)nc54)C3)C2)c(=O)[nH]1` (stereo unspecified), the CC50 in series [2] came out at 56 µM. Further, the IC50 in series [1] came to 8 µM; in series [4], 9 µM.

On to `Nc1nc(O)c2ncn(C3C=CC(OCP(=O)(O)O)C3)c2n1` (stereo unspecified), for which the CC50 in series [2] is above 320 µM. Also, the IC50 in series [4] worked out at 201 µM.

For `Nc1ncnc2c1ncn2C1C=CC(OCP(=O)(O)OP(=O)(O)C(Br)(Br)P(=O)(O)OP(=O)(O)COC2C=CC(n3cnc4c(N)ncnc43)C2)C1` (stereo unspecified), the CC50 in series [2] is above 110 µM. In addition, the IC50 is above 200 µM in series [1] and 5.4 µM in series [4].

Regarding `Nc1nc2c(ncn2C2C=CC(OCP(=O)(O)OP(=O)(O)C(F)(F)P(=O)(O)O)C2)c(=O)[nH]1` (stereo unspecified), the CC50 in series [2] was 144 µM. Besides, the half-life in series [5] is 7 h; in series [6], above 24 h. Also, the IC50 in series [1] is 25 µM; in series [4] it was above 200 µM.

As for `Nc1ncnc2c1ncn2C1C=CC(OCP(=O)(O)OP(=O)(O)OP(=O)(O)COC2C=CC(n3cnc4c(N)ncnc43)C2)C1` (stereo unspecified), the CC50 in series [2] is 146 µM. Further, the figures for the IC50 in series [1] and in series [4] were 10 µM and 6.6 µM, respectively.

For the compound `Nc1nc(O)c2ncn(C3C=CC(OCP(=O)(O)OP(=O)(O)C(F)(F)P(=O)(O)OP(=O)(O)COC4C=CC(n5cnc6c(O)nc(N)nc65)C4)C3)c2n1` (stereo unspecified), in series [2], the CC50 turned out to be 84 µM. For the same compound, the half-life was 3 h in series [5] and 15 h in series [6]. In addition, the IC50 in series [1] worked out at 15 µM; in series [4], 60 µM.

In the case of `Nc1ncnc2c1ncn2C1C=CC(OCP(=O)(O)OP(=O)(O)OP(=O)(O)O)C1` (stereo unspecified), the CC50 in series [2] came to 212 µM. In addition, the IC50 was 0.2 µM in series [1] and above 10 µM in series [4].

Compound `Nc1ncnc2c1ncn2C1C=CC(OCP(=O)(O)OP(=O)(O)C(F)(F)P(=O)(O)O)C1` (stereo unspecified) gave an IC50 in series [1] of 25 µM.

Take `Nc1ncnc2c1ncn2C1C=CC(OCP(=O)(O)OP(=O)(O)C(Br)(Br)P(=O)(O)O)C1` (stereo unspecified): the CC50 in series [2] is above 160 µM. Also, the results for the IC50 in series [1] and in series [4] were above 1000 µM and 80 µM, respectively.

Turning to `Nc1nc2c(ncn2C2C=CC(OCP(=O)(O)OP(=O)(O)OP(=O)(O)O)C2)c(=O)[nH]1` (stereo unspecified), in series [2], the CC50 came out at 20.5 µM. For the same compound, the IC50 in series [1] is 0.3 µM; in series [3], below 1 µM; in series [4] it was 7.2 µM.

As for `Nc1nc2c(ncn2[C@H]2C[C@H](O)[C@@H](COP(=O)(O)OP(=O)(O)OP(=O)(O)O)O2)c(=O)[nH]1` [DEOXYGUANOSINE TRIPHOSPHATE], the half-life in series [5] was 0.3 h; in series [6], above 24 h.

In the case of `Cc1cn([C@H]2C=C[C@@H](CO)O2)c(=O)[nH]c1=O` [STAVUDINE], in series [2], the CC50 came to 314 µM. The IC50 in series [4] was determined as 0.24 µM.

As for `Cc1cn([C@H]2C[C@H](N=[N+]=[N-])[C@@H](CO)O2)c(=O)[nH]c1=O` [ZIDOVUDINE], in series [2], the CC50 was 140 µM. For the same compound, in series [4], the IC50 came out at 0.004 µM.
